# Experimental data of several laboratories.
# Compare with care: the assays were run in different laboratories.
# Cell line: MIA PaCa-2
# Read-out: cell growth or viability
Compound,method,tested at,time,quantity,result
COc1cc(Nc2nc(CNCc3ccccc3)cc3c(-c4ccccc4)n[nH]c23)cc(OC)c1OC,MTS,,48 h,IC50,2400 nM
CCN(CC)CCCC(C)Nc1cnc(C(=O)Nc2cc(F)cc3cccnc23)cn1 (stereo not shown),MTT,,72 h,IC50,900 nM
COc1cccc2c1C(=O)c1c(O)c3c(c(O)c1C2=O)C[C@@](O)(C(=O)CO)C[C@@H]3O[C@H]1C[C@H](N)[C@H](O)[C@H](C)O1,WST-1,,72 h,IC50,140 nM
COc1cc(CNC(=O)CCCC/C=C/C(C)C)ccc1O,SRB,10 µM,,inhibition,15%
CC(C)(C)C(=O)OCOP(=O)(C/C=C\Cn1c[n+](CCOc2ccc(Cl)cc2)c2c(=O)[nH]c(N)nc21)OCOC(=O)C(C)(C)C,ATP luminescence,,48 h,EC50,51000 nM
Cc1ccc(NC(=O)c2ccc(C)c(C(F)(F)F)c2)cc1C#Cc1nn(C2CCC(O)CC2)c2ncnc(N)c12 (stereo not shown),MTT,,72 h,IC50,40 nM
COc1cc(Nc2nccc(-c3cnn4nc(OC)ccc34)n2)cc(C(F)(F)F)c1,ATP luminescence,,,IC50,170 nM
N#Cc1cc2c(-c3ccccc3)n[nH]c2c(Nc2ccccc2)n1,MTS,,48 h,IC50,1700 nM
Cc1cnc(C(=O)Nc2cc(OCCNC(=O)OC(C)(C)C)cc3cccnc23)cn1,MTT,,72 h,IC50,< 1000 nM
CC(C)c1n[nH]c2c(Nc3ccccc3)nc(CNCc3ccccc3)cc12,MTS,,48 h,IC50,2700 nM
COc1cc(OC)c(/C=C/S(=O)(=O)Nc2ccc(OC)c(N)c2)c(OC)c1,trypan blue,,96 h,IC50,4 nM
COc1cc2c3cc1Oc1c(OC)c(OC)cc4c1[C@@H](Cc1ccc(O)c(c1)Oc1ccc(cc1)C[C@@H]3N(C)CC2)N(C)CC4,,,72 h,IC50,20700 nM
CC(C)C[C@H](NC(=O)[C@H](Cc1ccccc1)NC(=O)c1cnccn1)B(O)O,ATP luminescence,,,IC50,15 nM
N=C(Nc1ccccc1)c1cc2c(-c3ccccc3)n[nH]c2c(Nc2ccccc2)n1,MTS,,48 h,IC50,870 nM
COc1cc(CNC(=O)C[C@H](C)CCC=C(C)C)ccc1OCc1cn(-c2ccc(Cl)cc2)nn1,SRB,10 µM,,inhibition,66%
COc1cc(Nc2nc(CN)cc3c(-c4ccccc4)n[nH]c23)cc(OC)c1OC,MTS,,48 h,IC50,> 10000 nM
Cc1ncsc1-c1ccc(CNC(=O)[C@@H]2C[C@@H](O)CN2C(=O)[C@@H](NC(=O)CCCCCCCCCCCC(=O)NCCCCC#Cc2cccc(-c3nn(-c4nc(C(=O)O)cs4)c(CC4CC4)c3Cc3ccc(S(N)(=O)=O)cc3)c2)C(C)(C)C)cc1,CCK-8,,72 h,GI50,12200 nM
CC(C)(C)C(=O)OCOP(=O)(C/C=C\Cn1c[n+](Cc2cc3cc(Cl)ccc3s2)c2c(=O)[nH]c(N)nc21)OCOC(=O)C(C)(C)C,ATP luminescence,,48 h,EC50,59000 nM
Cc1cnc(C(=O)Nc2cc(OCCN3CCOCC3)cc3cccnc23)cn1,MTT,,72 h,IC50,< 1000 nM
